Measured values published in BindingDB's records for doi:10.1016/j.bmcl.2012.01.074 (Spanish National Cancer Research Centre (Cnio), 2012).

These compounds were tested against Phosphatidylinositol 3-kinase regulatory subunit alpha/4,5-bisphosphate 3-kinase catalytic subunit alpha isoform (Homo sapiens, UniProt P27986+P42336) (assay: Inhibition of PI3K p110alpha/p85alpha).
Summary of the method: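 Biochemical kinase assay following the kit manufacturer's protocol with a modified kinase buffer (50 mM HEPES pH 7.5, 3 mM MgCl2, 100 mM NaCl, 1 mM EGTA, 0.04% CHAPS, 2 mM TCEP, 0.01 mg/ml BGG); 10 nM enzyme; ATP 50 µM; values are averages of two independent experiments, each in duplicate.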

Chain of Phosphatidylinositol 3-kinase regulatory subunit alpha/4,5-bisphosphate 3-kinase catalytic subunit alpha isoform (P27986 whole entry, canonical isoform): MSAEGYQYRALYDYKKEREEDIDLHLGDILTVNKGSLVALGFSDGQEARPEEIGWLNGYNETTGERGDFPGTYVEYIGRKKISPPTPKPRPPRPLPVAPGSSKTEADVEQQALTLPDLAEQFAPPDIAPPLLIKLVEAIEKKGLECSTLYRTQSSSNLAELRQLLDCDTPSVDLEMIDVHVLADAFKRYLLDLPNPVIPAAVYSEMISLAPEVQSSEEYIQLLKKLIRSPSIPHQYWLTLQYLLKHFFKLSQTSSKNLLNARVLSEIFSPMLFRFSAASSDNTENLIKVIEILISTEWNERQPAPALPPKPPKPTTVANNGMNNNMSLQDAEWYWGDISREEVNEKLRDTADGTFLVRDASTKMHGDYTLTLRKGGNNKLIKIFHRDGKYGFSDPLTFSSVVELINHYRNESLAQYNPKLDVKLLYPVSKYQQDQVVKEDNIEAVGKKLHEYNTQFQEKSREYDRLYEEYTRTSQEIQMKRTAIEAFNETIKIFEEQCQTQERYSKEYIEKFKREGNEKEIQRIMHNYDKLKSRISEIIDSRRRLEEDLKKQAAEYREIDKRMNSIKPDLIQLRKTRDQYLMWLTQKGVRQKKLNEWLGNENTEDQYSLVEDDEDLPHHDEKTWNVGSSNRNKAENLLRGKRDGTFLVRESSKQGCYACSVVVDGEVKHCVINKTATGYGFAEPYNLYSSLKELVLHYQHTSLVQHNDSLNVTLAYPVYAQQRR
Chain of Phosphatidylinositol 3-kinase regulatory subunit alpha/4,5-bisphosphate 3-kinase catalytic subunit alpha isoform (P42336 whole entry, canonical isoform): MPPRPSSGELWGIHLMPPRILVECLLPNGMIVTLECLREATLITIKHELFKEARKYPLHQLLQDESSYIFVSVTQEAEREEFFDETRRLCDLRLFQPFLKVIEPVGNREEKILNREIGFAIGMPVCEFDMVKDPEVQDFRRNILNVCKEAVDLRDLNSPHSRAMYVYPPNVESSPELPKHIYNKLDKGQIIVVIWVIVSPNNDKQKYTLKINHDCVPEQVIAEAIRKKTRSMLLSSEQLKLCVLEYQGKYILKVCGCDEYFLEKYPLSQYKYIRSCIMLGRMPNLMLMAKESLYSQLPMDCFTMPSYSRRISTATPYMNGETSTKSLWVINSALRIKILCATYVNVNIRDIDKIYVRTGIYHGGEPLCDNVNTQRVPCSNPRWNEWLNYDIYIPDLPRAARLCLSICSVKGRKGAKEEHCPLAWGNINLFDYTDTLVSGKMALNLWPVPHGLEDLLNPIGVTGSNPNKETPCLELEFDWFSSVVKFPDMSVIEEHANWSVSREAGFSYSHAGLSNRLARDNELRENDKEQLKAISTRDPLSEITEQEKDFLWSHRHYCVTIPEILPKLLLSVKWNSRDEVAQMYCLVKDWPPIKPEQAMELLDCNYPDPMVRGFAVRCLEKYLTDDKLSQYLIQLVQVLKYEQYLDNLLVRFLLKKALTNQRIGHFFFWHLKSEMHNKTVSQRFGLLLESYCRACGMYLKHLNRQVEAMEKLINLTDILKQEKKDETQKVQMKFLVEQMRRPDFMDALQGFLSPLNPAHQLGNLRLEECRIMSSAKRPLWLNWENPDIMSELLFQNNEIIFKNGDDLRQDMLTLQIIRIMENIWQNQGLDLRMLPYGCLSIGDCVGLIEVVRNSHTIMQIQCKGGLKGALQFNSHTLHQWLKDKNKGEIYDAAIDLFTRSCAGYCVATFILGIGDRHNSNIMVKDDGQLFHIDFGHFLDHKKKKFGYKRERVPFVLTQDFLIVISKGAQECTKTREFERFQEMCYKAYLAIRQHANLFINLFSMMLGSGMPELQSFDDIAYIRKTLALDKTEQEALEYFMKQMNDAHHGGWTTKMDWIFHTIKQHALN

IC50 | Compound
92 nM | CCNC(=O)c1cn2cc(-c3cccc4[nH]ncc34)nc(N3CCOCC3)c2n1
340 nM | Oc1cccc(-c2cn3cc(C4CC4)nc3c(N3CCOCC3)n2)c1
38 nM | O=C(NCCN1CCOCC1)c1cn2cc(-c3cccc4[nH]ncc34)nc(N3CCOCC3)c2n1
108 nM | Oc1cccc(-c2cn3cc(C(F)(F)F)nc3c(N3CCOCC3)n2)c1
444 nM | Oc1cccc(-c2cn3cc(CN4CCOCC4)nc3c(N3CCOCC3)n2)c1
110 nM | CNC(=O)c1cn2cc(-c3cccc4[nH]ncc34)nc(N3CCOCC3)c2n1
96 nM | Cc1cn2cc(-c3cccc(O)c3)nc(N3CCOCC3)c2n1
451 nM | CC(=O)N1CCN(Cc2cn3cc(-c4cccc(O)c4)nc(N4CCOCC4)c3n2)CC1
639 nM | OCc1cn2cc(-c3cccc(O)c3)nc(N3CCOCC3)c2n1
540 nM | O=C1CN(Cc2cn3cc(-c4cccc(O)c4)nc(N4CCOCC4)c3n2)CCN1
